Assays:
Assay type in all cases: functional, cell-based
[1] = system: NCI-H292; assay: Cytotoxicity against human NCI-H292 cells after 24 hrs by MTT assay; details: NCI-H292, 24 h
Summary of the method: (§1)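 Cells plated 24 h before treatment, then exposed continuously to a range of compound concentrations for 24 h. MTT added and incubated 4 h at 37 °C under 5% CO2. Absorbance read at 570 nm. IC50 taken from plotted results with untreated cells set at 100%. Run at least three times; means ± SD of triplicates.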

[2] = Cytotoxicity against rat PC12 cells after 24 hrs by MTT assay; details: PC-12, 24 h; summary of the method: as §1
[3] = system: A549; assay: Cytotoxicity against human A549 cells after 24 hrs by MTT assay; details: A549, 24 h; summary of the method: as §1
[4] = system: DU-145; assay: Cytotoxicity against human DU145 cells after 24 hrs by MTT assay; details: DU-145, 24 h; summary of the method: as §1
[5] = system: PC-3; assay: Cytotoxicity against human PC3 cells after 24 hrs by MTT assay; details: PC-3, 24 h; summary of the method: as §1
[6] = system: NCI-H1299; assay: Cytotoxicity against human NCI-H1299 cells after 24 hrs by MTT assay; details: NCI-H1299, 24 h; summary of the method: as §1
[7] = Cytotoxicity against human A172 cells after 24 hrs by MTT assay; details: A 172, 24 h; summary of the method: as §1

Row | Structure (SMILES) | IC50 [1] [µM] | IC50 [2] [µM] | IC50 [3] [µM] | IC50 [4] [µM] | IC50 [5] [µM] | IC50 [6] [µM] | IC50 [7] [µM]
1 | CC(=O)O[C@@]1(C)CCC(=O)[C@@H](C)CCC[C@]2(C)O[C@H]2C(=O)C(=C(C)C)CC1 | 21.4 | 24.5 | 31.1 | 43.7 | 24.3 | 17.2 | 23.1
2 | CC(=O)O[C@@]1(C)CCC(=O)[C@H](C)CCC[C@]2(C)O[C@H]2C(=O)C(=C(C)C)CC1 | 38.9 | 43.8 | > 50 | > 50 | 44.9 | 19.5 | 31.9
3 | CC(=O)O[C@@]1(C)CCC(=O)/C(C)=C/CC[C@]2(C)O[C@H]2C(=O)C(=C(C)C)CC1 | 48.7 | 40.6 | > 50 | > 50 | > 50 | 40.3 | 37.3
4 | CC(=O)O[C@]1(C)CCC(=C(C)C)C(=O)[C@@H]2O[C@@]2(C)CC/C=C(\C)[C@H](O)CC1 | > 50 | 30.2 | 21.5 | > 50 | > 50 | 20.9 | > 50
5 | CC(=O)O[C@@]1(C)C/C=C2\O[C@H](C[C@@H]2C)C[C@]2(C)O[C@H]2C(=O)C(=C(C)C)CC1 | > 50 | 41.1 | > 50 | > 50 | > 50 | 28.3 | > 50
6 | CC(=O)O[C@]1(C)CCC(=C(C)C)C(=O)[C@@H]2O[C@@]2(C)C[C@H]2C[C@H](C)[C@@](O)(CC1)O2 | > 50 | 37.1 | > 50 | > 50 | > 50 | 23.5 | > 50
7 | CC(=O)O[C@@]1(C)CCC/C(C)=C/CC[C@@]2(C)O[C@@H]2C(=O)C(=C(C)C)CC1 | > 50 | 47.1 | > 50 | > 50 | > 50 | 41.6 | > 50
8 | CC(C)=C1CC[C@]2(C)CC[C@]3(O[C@H](C[C@@H]3C)C[C@]3(C)O[C@H]3C1=O)O2 | > 50 | 36.4 | > 50 | > 50 | > 50 | > 50 | > 50
9 | CC(C)=C1CC[C@]2(C)CC[C@]3(O[C@H](C[C@H]3C)C[C@]3(C)O[C@H]3C1=O)O2 | 48.1 | > 50 | > 50 | > 50 | > 50 | > 50 | > 50
10 | CC(=O)O[C@H]1C[C@]2(C)O[C@H]2CC/C(C)=C/[C@@H](OC(C)=O)[C@]2(C)[C@@H]1[C@H]([C@]1(C)CO1)C[C@@H]2OC(C)=O | > 50 | > 50 | > 50 | > 50 | > 50 | > 50 | > 50
11 | CC(C)[C@H]1CC[C@]2(C)C[C@]3(O)C(=CC(=O)[C@H]3C)[C@@H](C)CC[C@@H]12 [ANADENSIN] | > 50 | 31.1 | > 50 | > 50 | > 50 | 34.7 | > 50
